Yeast life ext: compounds extending yeast replicative lifespan, primary screen, S. cerevisiae, OD615; S. cerevisiae growth with nicotinamide; deaD strain in restrictive glucose medium; inhibition of the nicotinamide effect, % at 10 µM; 130,000 compounds, 0.68% hits;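 active = inhibition above a set limit, placed 3 SD over the median of all compounds, cut at about 26% in these data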;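 also: 0% = nicotinamide-treated wells and 100% = cells grown without nicotinamide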
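Assay system: engineered S. cerevisiae DeaD replicative-lifespan strain, galactose-grown log-phase cells; Buffer or medium: CSMM-D glucose medium, restrictive; Probe or stimulus: nicotinamide 1.5 mM; Compound: single dose 10 µM compound, 0.25% DMSO; Schedule: 4 h preincubation then 48 h treatment at 30 °C; Technique: OD615 measurement.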
RAM network inh: inhibitors of the yeast RAM network, primary screen, dse1pr::URA3 reporter, 5-FOA selection; S. cerevisiae dse1pr::URA3 reporter, 5-FOA growth OD615, 2 d; analog-sensitive cbk1-as2 kinase mutant strain; inhibition, % at 50 µM; AID 868, 2007; 190,000 compounds, 1.8% hits;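 active = inhibition above a set limit, 3 SD over mean compound inhibition, cut at about 8.4% in these data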;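 also: 0% = DMSO-only wells with no growth and 100% = 10 µM 1-NA-PP1 full growth; inhibition rescues growth on 5-FOA so higher OD means more RAM inhibition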
Yeast growth inh: growth inhibitors of yeast BB579 in restrictive medium, primary screen, yeast lifespan-shortening project, S. cerevisiae. OD615, 48 h. inhibition, % at 10 µM. 140,000 compounds, 0.51% hits;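 active = inhibition above a set limit, 3 SD over the mean compound inhibition, cut at about 44% in these data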
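Test system: DeaD yeast strain BB579 / Buffer or medium: restrictive glucose-based CSMM-D medium / Doses: single 10 µM dose / Schedule: 4 h cell preincubation, 48 h compound exposure, 30 °C humidified / Technique: culture absorbance at 615 nm / Controls: amphotericin B positive control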
Starred values were filed as active, the others as inactive. An excerpt weighted towards active compounds, which were near 2.6% of everything screened.

`CCSC(=S)Nc1c(C)n(C)n(-c2ccccc2)c1=O` gave RAM network inh 0.
CS(=O)(=O)N1CCN(c2ccccc2[N+](=O)[O-])CC1 was read as RAM network inh -1.
Screening Cc1cccc(NC(=O)Cn2cnc3c(oc4nc5c(cc43)COC(C)(C)C5)c2=O)c1 returned Yeast life ext -4, RAM network inh 8.5* and Yeast growth inh -8.
Screening O=C(CC(c1ccccc1)c1ccco1)Nc1nccs1 (stereo not drawn) returned Yeast life ext -2, RAM network inh 6 and Yeast growth inh -29.
`Cc1ccc(-c2ccc(/C=C3\C(=O)ON=C3c3ccccc3)o2)c([N+](=O)[O-])c1` gave Yeast life ext 71*, RAM network inh 7 and Yeast growth inh -21.
Screening CC(Sc1nc(-c2ccc(F)cc2)cs1)C(=O)Nc1ccc(Cl)cn1 (stereo not drawn) returned Yeast life ext 2, RAM network inh 10* and Yeast growth inh -26.
For CCOC(=O)CCCNC(=O)COc1ccccc1C#N the results were Yeast life ext 66*, RAM network inh 2 and Yeast growth inh -11.
CC(=O)O[C@]1(C(C)=O)CC[C@H]2[C@@H]3C[C@H](C)C4=CC(=O)CC[C@]4(C)[C@H]3CC[C@@]21C was read as Yeast life ext 14, RAM network inh -1 and Yeast growth inh -19.
`Cc1ccc(Sc2ncccc2COC(=O)Nc2ccccc2)cc1` gave Yeast life ext -21, RAM network inh 9.2* and Yeast growth inh -48.
Screening CSCCC(NC(=O)c1ccccc1C)C(=O)O (stereo not drawn) returned RAM network inh 0.
`C=CCn1c(SCC(=O)NC)nc2sc3c(c2c1=O)CCC3` gave Yeast life ext -11, RAM network inh 2 and Yeast growth inh -16.
`CC(C)CCn1c(Sc2nc3ccccc3o2)nc2c1c(=O)[nH]c(=O)n2C` gave Yeast life ext -5, RAM network inh 1 and Yeast growth inh -57.
COc1ccc2cc(-c3[nH]ncc3CN3CCCN(c4ccccc4)CC3)ccc2c1 was read as RAM network inh 1.
`COC(=O)CCC(=O)NC(=S)Nc1ccccc1F` gave RAM network inh 0.
`COc1ccccc1NS(=O)(=O)c1cccc(C(=O)N/N=C/c2c(C)nn(-c3ccccc3)c2N2CCCC2)c1` gave Yeast life ext -1, RAM network inh 2 and Yeast growth inh 3.
For CCOc1cc(S(=O)(=O)Nc2ccccc2CC)ccc1Cl the results were Yeast life ext 13, RAM network inh 5 and Yeast growth inh -52.
For COC(=O)/C(=C/c1c[nH]c2ccccc12)[N+](=O)[O-] the results were Yeast life ext 26*, RAM network inh -1 and Yeast growth inh -32.
`O=C(O)C1CCN(C(=O)COc2ccc(Br)cc2)CC1` gave RAM network inh 1.
For COc1ccccc1N1C(=O)c2cccc3c(C(=O)O)ccc(c23)C1=O the results were Yeast life ext -9, RAM network inh 0 and Yeast growth inh 15.
Screening O=c1[nH]c(=S)[nH]c(O)c1N=Nc1ccc(-c2ccccc2)cc1[N+](=O)[O-] returned RAM network inh 4.
For COc1cc(/C=C/C(=O)NCCn2c(C)cc3ccccc32)cc(OC)c1OC the results were Yeast life ext -3, RAM network inh 9.7* and Yeast growth inh -16.
For Cc1ccc(NC(=O)CC(=O)NCCN2CCOCC2)cc1 the results were Yeast life ext -11, RAM network inh 4 and Yeast growth inh -7.
Screening COc1ccc(Cl)cc1NC(=O)COC(=O)c1cc(NS(=O)(=O)c2cccs2)ccc1O returned Yeast life ext 3, RAM network inh 11* and Yeast growth inh -49.
`O=C(CNCCc1ccccc1)N1CCc2ccccc2C1` gave RAM network inh 2.
For CCOC(=O)c1c(NC(=O)CSc2nncs2)sc(C)c1C the results were Yeast life ext 3, RAM network inh 5 and Yeast growth inh -30.
For O=C1/C(=C/c2cccnc2)CC/C1=C\c1cccnc1 the results were RAM network inh 0.
Screening Cc1cc(CNC(=O)COc2ccc(F)cc2Cl)cc(C)c1O returned RAM network inh 10*.
COc1ccc(-c2cc(C(=O)Nc3ccccc3SC)no2)cc1OC was read as Yeast life ext 3, RAM network inh 8.7* and Yeast growth inh -33.
For COc1ccc(-c2csc(N(CC3CCCO3)C(=O)c3ccccc3)n2)cc1 (stereo not drawn) the results were RAM network inh 5.
For Cn1c(=O)c2c(ncn2CC(=O)OCC(=O)Nc2ccccc2Cl)n(C)c1=O the results were Yeast life ext -1, RAM network inh 1 and Yeast growth inh -34.
Nc1cc(N)cc(C(=O)OCC(=O)Nc2cc(S(=O)(=O)N3CCCCC3)ccc2Cl)c1 was read as RAM network inh 3.
Screening O=C(c1ccccc1)c1ccc(OCCn2cnc3ccccc3c2=O)cc1 returned Yeast life ext -16, RAM network inh 5 and Yeast growth inh -2.
`CC1CC(C)CN(C(=O)c2ccccc2Nc2ccc(SC(F)F)cc2)C1` (stereo not drawn) gave Yeast life ext -22, RAM network inh 9.0* and Yeast growth inh 6.
For CCOc1cc(/C=C2\C(=O)N(c3cccc(C(F)(F)F)c3)C(=O)c3ccccc32)ccc1O the results were Yeast life ext 10, RAM network inh 3 and Yeast growth inh -25.
For CN(Cc1nc(-c2cccs2)no1)CC1COCCO1 (stereo not drawn) the results were RAM network inh 1.
For O=C(CSc1ccc(F)cc1)Nc1ccc(Br)cc1 the results were RAM network inh 1.
`CCOc1ccc(N2C(=O)CC(Sc3nc(-c4cccs4)cc(C(F)(F)F)c3C#N)C2=O)cc1` (stereo not drawn) gave Yeast life ext 7, RAM network inh 11* and Yeast growth inh -99.
For O=C(/C=C/c1ccc(Cl)cc1)c1cccnc1 the results were Yeast life ext -6, RAM network inh 1 and Yeast growth inh -19.
For CCc1cc2c(SCC(=O)c3ccccc3)ncnc2s1 the results were RAM network inh 1 and Yeast growth inh -7.
`COc1ccc(C2=NN(C(C#N)c3ccc(OC)c(OC)c3)C(c3ccccc3)C2)cc1` (stereo not drawn) gave Yeast life ext -15, RAM network inh 8.5* and Yeast growth inh -17.
Screening CCCCSc1nnc([C@H](C)NC(=O)OC(C)(C)C)o1 returned Yeast life ext -6, RAM network inh -1 and Yeast growth inh -26.
For O=c1c(/C=N/OCc2ccc(Cl)cc2Cl)c[nH]n1-c1cccc(Cl)n1 the results were RAM network inh 2.
N#CC(C#N)=Cc1cc2ccccc2nc1N1CCCCC1 was read as Yeast life ext 36*, RAM network inh 1 and Yeast growth inh -24.
Screening COc1ccc(CCN2C(=O)C(O)=C(C(=O)c3ccco3)C2c2cccs2)cc1OC (stereo not drawn) returned Yeast life ext 83*, RAM network inh 6 and Yeast growth inh -33.
Cc1ccc(C)c(OCCn2cc(/C=C(/C#N)C(=O)NCC3CCCO3)c3ccccc32)c1 (stereo not drawn) was read as Yeast life ext -3, RAM network inh 8.8* and Yeast growth inh -19.
`COc1cccc(C(=O)NC(=S)NCc2ccco2)c1` gave Yeast life ext -7, RAM network inh -1 and Yeast growth inh -38.
`O=S(=O)(NCC(Nc1ccc(Cl)cc1)c1ccccc1)c1ccc(Cl)cc1` (stereo not drawn) gave Yeast life ext -2, RAM network inh 9.0* and Yeast growth inh -27.

Screening data as filed in PubChem BioAssay.
